Reference: ChEMBL document CHEMBL2384906, “Biological activity, design, synthesis and structure activity relationship of some novel derivatives of curcumin containing sulfonamides” (Eur J Med Chem, 2013)
Active and inactive are the calls of the source.

What was measured:
HepG2 = test: Cytotoxicity against human HepG2 cells after 24 hrs by MTT assay; format: functional, cell-based
Method in brief: (§1)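 The MTT assay seeded 5 × 10⁴ cells per well and grew them 24 h in RPMI 1640 with compound at 2.5–200 µM. Medium without cells was the blank and adriamycin the positive control. MTT was added for 4 h at 37 °C, formazan was solubilised, and absorbance was read at 570 nm. IC50 is the concentration that cuts viability 50% against untreated cells.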

Trichoderma viride [1] = test: Antifungal activity against Trichoderma viride MTCC 1107 assessed as zone of inhibition at 40 uM after 48 hrs by disc diffusion method; format: functional; conditions: MTCC 1107, 48 h, read-out: IZ
Method in brief: (§2)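 Spores from 4-day potato dextrose agar cultures, suspended in sterile water at 1.5 × 10⁵ CFU/mL. 0.2 mL was spread on potato dextrose agar. 5 mm filter-paper discs soaked with test compound were laid on the lawn. Incubation was 48 h at 28 °C, then the inhibition zone was measured in mm. Fluconazole was the positive control and acetone the negative control.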

QG-56 = test: Cytotoxicity against human QG56 cells after 24 hrs by MTT assay; format: functional, cell-based; method in brief: as §1
Curvularia lunata [2] = test: Antifungal activity against Curvularia lunata MTCC 581 assessed as zone of inhibition at 80 uM after 48 hrs by disc diffusion method; format: functional; conditions: MTCC 581, 48 h, read-out: IZ; method in brief: as §2
Salmonella typhi [3] = test: Antimicrobial activity against Salmonella typhi ATCC 23564 assessed as diameter of inhibition zone at 80 uM after 24 hrs by Kirby -Baur disc diffusion method; format: functional, Salmonella enterica subsp. enterica serovar Typhi; conditions: Salmonella enterica, ATCC 23564, 24 h; read-out: DIZ
Curvularia lunata [4] = test: Antifungal activity against Curvularia lunata MTCC 581 assessed as zone of inhibition at 40 uM after 48 hrs by disc diffusion method; format: functional; conditions: MTCC 581, 48 h, read-out: IZ; method in brief: as §2
Bacillus cereus [5] = test: Antimicrobial activity against Bacillus cereus MTCC 7350 after 24 hrs by broth micro serial dilution method; format: functional
Method in brief: (§3)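 This was broth microdilution in autoclaved Mueller-Hinton broth. 150 µL of compound per well was serially diluted […], and 50 µL of test organism was added. Plates were incubated 24 h at 37 °C and optical density was read.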

Mus musculus = test: Antiinflammatory activity in mouse assessed as inhibition of carrageenan-induced increase in paw volume at 200 mg/kg administered 1 hr prior to carrageenan challenge measured after 3 hrs relative to control; format: functional
Method in brief: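 Mice were fasted 2 h and placed in groups of five. Controls received saline i.p. Phenylbutazone was given at 100 mg/kg i.p., curcumin at 200 mg/kg i.p., and derivatives at 200 mg/kg. After 1 h, 0.1 mL of 1% carrageenan in saline was injected subplantar into the right hind paw. Paw volume was followed by plethysmometer for 3 h, and % inhibition was calculated as (Vc − Vt)/Vc × 100.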

Trichoderma viride [6] = test: Antifungal activity against Trichoderma viride MTCC 1107 after 48 hrs; format: functional; conditions: MTCC 1107, 48 h
Pseudomonas aeruginosa [7] = test: Antimicrobial activity against Pseudomonas aeruginosa ATCC 15499 assessed as diameter of inhibition zone at 20 uM after 24 hrs by Kirby -Baur disc diffusion method; format: functional
Method in brief: (§4)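 Kirby-Bauer disc diffusion was used. Acetone stocks (160 µM) were serially doubled down to 80, 40 and 20 µM. 4 µL of each went onto 5 mm sterile paper discs, which were dried 30 min at 50 °C. Inoculum was 1.5 × 10⁸ CFU/mL diluted to 3 × 10² CFU/mL, and 50 µL was spread on Mueller-Hinton agar. After 24 h at 37 °C the inhibition-zone diameter was measured. Ciprofloxacin served as positive control.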

Salmonella typhi [8] = test: Antimicrobial activity against Salmonella typhi ATCC 23564 after 24 hrs by broth micro serial dilution method; format: functional, Salmonella enterica subsp. enterica serovar Typhi; conditions: Salmonella enterica, ATCC 23564, 24 h
Salmonella typhi [9] = test: Antimicrobial activity against Salmonella typhi ATCC 23564 assessed as diameter of inhibition zone at 20 uM after 24 hrs by Kirby -Baur disc diffusion method; format: functional; conditions: Salmonella enterica subsp. enterica serovar Typhi
Staphylococcus aureus [10] = test: Antimicrobial activity against Staphylococcus aureus ATCC 11632 assessed as diameter of inhibition zone at 40 uM after 24 hrs by Kirby -Baur disc diffusion method; format: functional; method in brief: as §4
Escherichia coli [11] = test: Antimicrobial activity against Escherichia coli ATCC 35218 assessed as diameter of inhibition zone at 80 uM after 24 hrs by Kirby -Baur disc diffusion method; format: functional; conditions: ATCC 35218, 24 h, read-out: DIZ; method in brief: as §4
Escherichia coli [12] = test: Antimicrobial activity against Escherichia coli ATCC 35218 assessed as diameter of inhibition zone at 20 uM after 24 hrs by Kirby -Baur disc diffusion method; format: functional; method in brief: as §4
HCT-116 = test: Cytotoxicity against human HCT116 cells after 24 hrs by MTT assay; format: functional, cell-based; method in brief: as §1
Pseudomonas aeruginosa [13] = test: Antimicrobial activity against Pseudomonas aeruginosa ATCC 15499 after 24 hrs by broth micro serial dilution method; format: functional; conditions: ATCC 15499, 24 h; method in brief: as §3
Trichoderma viride [14] = test: Antifungal activity against Trichoderma viride MTCC 1107 assessed as zone of inhibition at 20 uM after 48 hrs by disc diffusion method; format: functional; method in brief: as §2
Staphylococcus aureus [15] = test: Antimicrobial activity against Staphylococcus aureus ATCC 11632 assessed as diameter of inhibition zone at 80 uM after 24 hrs by Kirby -Baur disc diffusion method; format: functional; conditions: ATCC 11632, 24 h, read-out: DIZ; method in brief: as §4
Pseudomonas aeruginosa [16] = test: Antimicrobial activity against Pseudomonas aeruginosa ATCC 15499 assessed as diameter of inhibition zone at 40 uM after 24 hrs by Kirby -Baur disc diffusion method; format: functional; conditions: ATCC 15499, 24 h, read-out: DIZ; method in brief: as §4
Aspergillus flavus [17] = test: Antifungal activity against Aspergillus flavus MTCC 1021 assessed as zone of inhibition at 80 uM after 48 hrs by disc diffusion method; format: functional; method in brief: as §2
Pseudomonas aeruginosa [18] = test: Antimicrobial activity against Pseudomonas aeruginosa ATCC 15499 assessed as diameter of inhibition zone at 80 uM after 24 hrs by Kirby -Baur disc diffusion method; format: functional; conditions: ATCC 15499, 24 h, read-out: DIZ; method in brief: as §4
Curvularia lunata [19] = test: Antifungal activity against Curvularia lunata MTCC 581 after 48 hrs; format: functional; conditions: MTCC 581, 48 h
Escherichia coli [20] = test: Antimicrobial activity against Escherichia coli ATCC 35218 after 24 hrs by broth micro serial dilution method; format: functional; conditions: ATCC 35218, 24 h; method in brief: as §3
Curvularia lunata [21] = test: Antifungal activity against Curvularia lunata MTCC 581 assessed as zone of inhibition at 20 uM after 48 hrs by disc diffusion method; format: functional; method in brief: as §2
Salmonella typhi [22] = test: Antimicrobial activity against Salmonella typhi ATCC 23564 assessed as diameter of inhibition zone at 40 uM after 24 hrs by Kirby -Baur disc diffusion method; format: functional, Salmonella enterica subsp. enterica serovar Typhi; conditions: Salmonella enterica, ATCC 23564, 24 h; read-out: DIZ
Aspergillus niger [23] = test: Antifungal activity against Aspergillus niger MTCC 1108 after 48 hrs; format: functional; conditions: MTCC 1108, 48 h
Aspergillus flavus [24] = test: Antifungal activity against Aspergillus flavus MTCC 1021 after 48 hrs; format: functional; conditions: MTCC 1021, 48 h
Escherichia coli [25] = test: Antimicrobial activity against Escherichia coli ATCC 35218 assessed as diameter of inhibition zone at 40 uM after 24 hrs by Kirby -Baur disc diffusion method; format: functional; method in brief: as §4
Aspergillus niger [26] = test: Antifungal activity against Aspergillus niger MTCC 1108 assessed as zone of inhibition at 80 uM after 48 hrs by disc diffusion method; format: functional; method in brief: as §2
HeLa = test: Cytotoxicity against human HeLa cells after 24 hrs by MTT assay; format: functional, cell-based; method in brief: as §1
Staphylococcus aureus [27] = test: Antimicrobial activity against Staphylococcus aureus ATCC 11632 assessed as diameter of inhibition zone at 20 uM after 24 hrs by Kirby -Baur disc diffusion method; format: functional; method in brief: as §4
Staphylococcus aureus [28] = test: Antimicrobial activity against Staphylococcus aureus ATCC 11632 after 24 hrs by broth micro serial dilution method; format: functional; conditions: ATCC 11632, 24 h; method in brief: as §3
Bacillus cereus [29] = test: Antimicrobial activity against Bacillus cereus MTCC 7350 assessed as diameter of inhibition zone at 80 uM after 24 hrs by Kirby -Baur disc diffusion method; format: functional; method in brief: as §4
Trichoderma viride [30] = test: Antifungal activity against Trichoderma viride MTCC 1107 assessed as zone of inhibition at 80 uM after 48 hrs by disc diffusion method; format: functional; conditions: MTCC 1107, 48 h, read-out: IZ; method in brief: as §2

COc1ccc(NS(=O)(=O)c2ccc(/N=N/c3c(/C=C/c4ccc(O)c(OC)c4)noc3/C=C/c3ccc(O)c(OC)c3)cc2)nn1
48.3%: inhibition in vivo at 200 mg/kg (Mus musculus)
13 mm: zone of inhibition at 80 µM (Pseudomonas aeruginosa [18])
> 80 µM: MIC (Trichoderma viride [6]) | MIC (Curvularia lunata [19]) | MIC (Escherichia coli [20]) | MIC (Aspergillus niger [23]) | MIC (Aspergillus flavus [24]) | MIC (Staphylococcus aureus [28])
10 mm: zone of inhibition at 80 µM (Staphylococcus aureus [15])
9 mm: zone of inhibition at 40 µM (Trichoderma viride [1]) | zone of inhibition at 40 µM (Curvularia lunata [4]) | zone of inhibition at 40 µM (Pseudomonas aeruginosa [16]) | zone of inhibition at 40 µM (Salmonella typhi [22])
11 mm: zone of inhibition at 80 µM (Curvularia lunata [2]) | zone of inhibition at 80 µM (Escherichia coli [11]) | zone of inhibition at 80 µM (Trichoderma viride [30])
14 mm: zone of inhibition at 80 µM (Salmonella typhi [3])
80 µM: MIC (Salmonella typhi [8]) | MIC (Pseudomonas aeruginosa [13])
Not Active: IC50 (HepG2) | IC50 (QG-56) | IC50 (HCT-116) | IC50 (HeLa)
inactive: MIC (Bacillus cereus [5]) | diameter of the inhibition zone (DIZ) (Pseudomonas aeruginosa [7]) | diameter of the inhibition zone (DIZ) (Salmonella typhi [9]) | diameter of the inhibition zone (DIZ) (Staphylococcus aureus [10]) | diameter of the inhibition zone (DIZ) (Escherichia coli [12]) | inhibition zone (IZ) (Trichoderma viride [14]) | inhibition zone (IZ) (Aspergillus flavus [17]) | inhibition zone (IZ) (Curvularia lunata [21]) | diameter of the inhibition zone (DIZ) (Escherichia coli [25]) | inhibition zone (IZ) (Aspergillus niger [26]) | diameter of the inhibition zone (DIZ) (Staphylococcus aureus [27]) | diameter of the inhibition zone (DIZ) (Bacillus cereus [29])
